# Laboratory results as given in ChEMBL document CHEMBL1772988, “(-)-Epigallocatechin-3-O-gallate induces nonapoptotic cell death in leukemia cells independent of the 67 kDa laminin receptor” (2011).
# Activity calls are given as the source filed them. No cut-off for these calls is given here.
# Key:
# [1] = test system: Raji; assay: Growth inhibition against human Raji cells assessed as cell viability at 10 uM after 48 hrs by trypan blue based microscopic analysis in presence of catalase; type: functional
# In short: (§1)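 Raji cells were seeded at 1 × 10^5 cells/mL and HL60 at 5 × 10^4 cells/mL. Medium held SOD (5 U/mL), catalase (30 U/mL) or both, plus 10 μM EGCG, for 48 h. Viable cells counted after trypan blue by hemacytometer; growth rate relative to untreated. Means ± SD of more than three experiments in triplicate wells.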
# [2] = test system: Raji; assay: Growth inhibition against human Raji cells assessed as cell viability at 10 uM after 24 hrs by trypan blue based microscopic analysis; type: functional
# [3] = test system: HL-60; assay: Induction of intracellular reactive oxygen species production in human HL60 cells at 10 uM after 1 to 3 hrs by flow cytometry; type: functional, cell-based
# In short: (§2)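 Cells treated with 10 μM EGCG for 1 and 3 h. Then 1 × 10^5 cells stained with 5 μM H2-DCFDA for 25 min at 37 °C, washed and resuspended in PBS. Oxidised-probe fluorescence read by flow cytometry. Means ± SD of more than three separate experiments.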
# [4] = test system: HL-60; assay: Growth inhibition against human HL60 cells assessed as cell viability at 10 uM after 48 hrs by trypan blue based microscopic analysis in presence of superoxide dismutase; type: functional; in short: as §1
# [5] = test system: HL-60; assay: Induction of myeloperoxidase expression in human HL60 cells after 24 hrs by flow cytometry; type: functional
# In short: (§3)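 Untreated cells seeded at 1 × 10^5 cells/mL and grown 24 h. Fixed/permeabilised with Cytofix/Cytoperm for 20 min on ice. Stained with mouse anti-MPO mAb (1% v/v) for 1 h at room temperature, then goat anti-mouse IgG-FITC (1% v/v) for 1 h in the dark. Basal intracellular MPO read by flow cytometry.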
# [6] = test system: HL-60; assay: Growth inhibition against human HL60 cells assessed as cell viability at 10 uM preincubated with N-acetyl-L-cysteine for 30 mins measured after 48 hrs by trypan blue based microscopic analysis; type: functional
# In short: (§4)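 Cells preincubated 30 min at 37 °C with 10 mM NAC, then seeded (Raji 1 × 10^5, HL60 5 × 10^4 cells/mL) and treated with 10 μM EGCG for 48 h. Viable cells were counted after trypan blue exclusion by hemacytometer. Growth rate = viable treated/viable untreated cells. Means ± SD of more than three experiments in triplicate wells.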
# [7] = test system: K562; assay: Cytotoxicity against human K562 cells assessed as cell growth inhibition at 10 uM after 7 days by trypan blue based microscopic analysis; type: functional
# In short: (§5)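 Cells seeded at 2 × 10^3 cells/mL in culture medium with 1 nM–10 μM compound and cultured 7 days. HL60 and Raji were grown in RPMI 1640, K562 in F-12, UT-7 in IMDM with TPO 10 ng/mL; all media had 10% heat-inactivated FBS, 37 °C, 5% CO2. Viable trypan blue-excluding cells counted by hemacytometer; growth rate = viable treated/viable untreated. Means ± SD.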
# [8] = test system: Raji; assay: Growth inhibition against human Raji cells assessed as cell viability at 10 uM preincubated with N-acetyl-L-cysteine for 30 mins measured after 48 hrs by trypan blue based microscopic analysis; type: functional; in short: as §4
# [9] = test system: HL-60; assay: Induction of apoptosis in human HL60 cells assessed as intracellular caspase-3 activation after 24 hrs (reference value: 1.3 %); type: functional
# [10] = test system: Raji; assay: Induction of apoptosis in human Raji cells assessed as necrotic cells at 10 uM by measuring phosphatidylserine translocation using annexin V-FITC/propidium iodide staining by FACS; type: functional, cell-based; details: TDE = time-dependent effect
# [11] = test system: Raji; assay: Induction of apoptosis in human Raji cells assessed as early apoptotic cells at 10 uM after 12 hrs by measuring phosphatidylserine translocation using annexin V-FITC/propidium iodide staining by FACS (reference value: 3.7 %); type: functional
# [12] = test system: Raji; assay: Induction of apoptosis in human Raji cells assessed as early apoptotic cells at 10 uM after 24 hrs by measuring phosphatidylserine translocation using annexin V-FITC/propidium iodide staining by FACS (reference value: 3.7 %); type: functional
# [13] = test system: Raji; assay: Induction of intracellular reactive oxygen species production in human Raji cells at 10 uM after 1 to 3 hrs by flow cytometry; type: functional, cell-based; in short: as §2
# [14] = test system: HL-60; assay: Cytotoxicity against human HL60 cells assessed as cell growth inhibition after 7 days by trypan blue based microscopic analysis; type: functional; in short: as §5
# [15] = test system: HL-60; assay: Induction of apoptosis in human HL60 cells assessed as intracellular caspase-3 activation after 48 hrs (reference value: 1.3 %); type: functional
# [16] = test system: Raji; assay: Induction of apoptosis in human Raji cells assessed as intracellular caspase-3 activation after 48 hrs (reference value: 3.4 %); type: functional
# [17] = test system: K562; assay: Induction of intracellular reactive oxygen species production in human K562 cells at 10 uM after 1 to 3 hrs by flow cytometry; type: functional, cell-based; in short: as §2
# [18] = test system: Raji; assay: Induction of apoptosis in human Raji cells assessed as necrotic cells at 10 uM after 12 hrs by measuring phosphatidylserine translocation using annexin V-FITC/propidium iodide staining by FACS (reference value: 3.4 %); type: functional
# [19] = test system: UT7; assay: Cytotoxicity against human UT7 cells assessed as cell growth inhibition at 10 uM after 7 days by trypan blue based microscopic analysis; type: functional; in short: as §5
# [20] = test system: Raji; assay: Induction of apoptosis in human Raji cells assessed as necrotic cells at 10 uM after 6 hrs by measuring phosphatidylserine translocation using annexin V-FITC/propidium iodide staining by FACS (reference value: 3.4 %); type: functional
# [21] = test system: Raji; assay: Induction of apoptosis in human Raji cells assessed as late apoptotic or secondary necrotic cells at 10 uM after 24 hrs by measuring phosphatidylserine translocation using annexin V-FITC/propidium iodide staining by FACS (reference value: 2.2 %); type: functional
# [22] = test system: Raji; assay: Growth inhibition against human Raji cells assessed as cell viability at 10 uM after 48 hrs by trypan blue based microscopic analysis in presence of superoxide dismutase; type: functional; in short: as §1
# [23] = test system: K562; assay: Induction of myeloperoxidase expression in human K562 cells after 24 hrs by flow cytometry; type: functional; in short: as §3
# [24] = test system: Raji; assay: Induction of apoptosis in human Raji cells assessed as early apoptotic cells at 10 uM after 6 hrs by measuring phosphatidylserine translocation using annexin V-FITC/propidium iodide staining by FACS (reference value: 3.7 %); type: functional
# [25] = test system: Raji; assay: Induction of apoptosis in human Raji cells assessed as necrotic cells at 10 uM after 24 hrs by measuring phosphatidylserine translocation using annexin V-FITC/propidium iodide staining by FACS (reference value: 3.4 %); type: functional
# [26] = test system: HL-60; assay: Cell cycle arrest in human HL60 cells by assessed as accumulation at subG1 phase at 10 uM using propidium iodide staining by flow cytometry in presence of superoxide dismutase and catalase; type: functional
# In short: (§6)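 Cells treated with 10 μM EGCG for 48 h, with or without SOD (5 U/mL) plus catalase (30 U/mL) in the medium. Harvested cells permeabilised in PBS with 0.1% Triton X-100 for 5 min on ice, stained with propidium iodide (50 μg/mL), and analysed by flow cytometry for sub-G1 fraction.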
# [27] = test system: Raji; assay: Cytotoxicity against human Raji cells assessed as cell growth inhibition after 7 days by trypan blue based microscopic analysis; type: functional; in short: as §5
# [28] = test system: HL-60; assay: Cell cycle arrest in human HL60 cells by assessed as accumulation at subG1 phase at 10 uM using propidium iodide staining by flow cytometry; type: functional; in short: as §6
# [29] = test system: HL-60; assay: Growth inhibition against human HL60 cells assessed as cell viability at 10 uM after 48 hrs by trypan blue based microscopic analysis in presence of superoxide dismutase and catalase; type: functional; in short: as §1
# [30] = test system: HL-60; assay: Growth inhibition against human HL60 cells assessed as cell viability at 10 uM after 48 hrs by trypan blue based microscopic analysis in presence of catalase; type: functional; in short: as §1
# [31] = test system: Raji; assay: Cell cycle arrest in human Raji cells by assessed as accumulation at subG1 phase at 10 uM using propidium iodide staining by flow cytometry in presence of superoxide dismutase and catalase; type: functional; in short: as §6
# [32] = test system: Raji; assay: Induction of apoptosis in human Raji cells assessed as intracellular caspase-3 activation after 24 hrs (reference value: 3.4 %); type: functional
# [33] = test system: Raji; assay: Induction of myeloperoxidase expression in human Raji cells after 24 hrs by flow cytometry; type: functional; in short: as §3
# [34] = test system: K562; assay: Induction of 67 kDa laminin receptor expression in human K562 cells after 24 hrs by flow cytometry analysis; type: functional, cell-based
# In short: (§7)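 Untreated cells seeded at 1 × 10^5 cells/mL and grown 24 h. Harvested cells labelled with mouse anti-67 LR IgM in 0.5% BSA/PBS for 1 h on ice, then anti-mouse IgM-FITC for 30 min at 4 °C in the dark. Read by flow cytometry.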
# [35] = test system: HL-60; assay: Growth inhibition against human HL60 cells assessed as cell viability at 10 uM after 24 hrs by trypan blue based microscopic analysis; type: functional
# [36] = test system: Raji; assay: Induction of apoptosis in human Raji cells assessed as late apoptotic or secondary necrotic cells at 10 uM after 6 hrs by measuring phosphatidylserine translocation using annexin V-FITC/propidium iodide staining by FACS (reference value: 2.2 %); type: functional
# [37] = test system: Raji; assay: Growth inhibition against human Raji cells assessed as cell viability at 10 uM after 48 hrs by trypan blue based microscopic analysis in presence of superoxide dismutase and catalase; type: functional; in short: as §1
# [38] = test system: Raji; assay: Induction of apoptosis in human Raji cells assessed as late apoptotic or secondary necrotic cells at 10 uM after 12 hrs by measuring phosphatidylserine translocation using annexin V-FITC/propidium iodide staining by FACS (reference value: 2.2 %); type: functional
# [39] = test system: HL-60; assay: Induction of 67 kDa laminin receptor expression in human HL60 cells after 24 hrs by flow cytometry analysis; type: functional, cell-based; in short: as §7
# [40] = test system: Raji; assay: Cell cycle arrest in human Raji cells by assessed as accumulation at subG1 phase at 10 uM using propidium iodide staining by flow cytometry; type: functional; in short: as §6
structure (smiles),measurement,setting,value
O=C(O[C@@H]1Cc2c(O)cc(O)cc2O[C@@H]1c1cc(O)c(O)c(O)c1)c1cc(O)c(O)c(O)c1 [EPIGALOCATECHIN GALLATE],growth inhibition (GI),[1],Active
same,Activity,[2],Active
same,Activity,[3],inactive
same,growth inhibition (GI),[4],Active
same,Activity,[5],49.2%
same,growth inhibition (GI),[6],Active
same,growth inhibition (GI),[7],inactive
same,growth inhibition (GI),[8],Active
same,Activity,[9],2.7%
same,Activity,[10],tde
same,Activity,[11],7.7%
same,Activity,[12],8.5%
same,Activity,[13],inactive
same,growth inhibition (GI),[14],Dose-dependent effect
same,Activity,[15],4.2%
same,Activity,[16],5.4%
same,Activity,[17],inactive
same,Activity,[18],6.7%
same,growth inhibition (GI),[19],inactive
same,Activity,[20],5.3%
same,Activity,[21],13%
same,growth inhibition (GI),[22],Active
same,Activity,[23],14.3%
same,Activity,[24],5.1%
same,Activity,[25],14.9%
same,Activity,[26],2.6%
same,growth inhibition (GI),[27],Dose-dependent effect
same,Activity,[28],45.9%
same,growth inhibition (GI),[29],inactive
same,growth inhibition (GI),[30],Active
same,Activity,[31],5.9%
same,Activity,[32],3.5%
same,Activity,[33],4.5%
same,Activity,[34],Active
same,Activity,[35],Active
same,Activity,[36],4.5%
same,growth inhibition (GI),[37],inactive
same,Activity,[38],7.8%
same,Activity,[39],Active
same,Activity,[40],3.8%
